{"source": "ChEMBL document CHEMBL1156916", "about": "“New fluorinated 1,2,4-benzothiadiazine 1,1-dioxides: discovery of an orally active cognitive enhancer acting through potentiation of the 2-amino-3-(3-hydroxy-5-methylisoxazol-4-yl)propionic acid receptors” (J Med Chem, 2010)", "key": {"[1]": {"test_system": "Oocyte", "test": "Induction of amplitude current in Xenopus laevis oocytes assessed as 2 fold increase in AMPA-induced current by voltage clamp method", "type": "functional", "in_short": "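Xenopus oocytes injected with poly(A+) mRNA from cortex of 15-day-old male Wistar rats, expressed 3 days at 18 °C. Two-electrode voltage clamp at -60 mV; 10 μM (S)-AMPA applied 30 s every 5 min. Compound given at increasing concentrations 45 s before, during and after AMPA; peak current compared with the same oocyte's control. EC2X is the 2-fold increase; n ≥ 3, mean ± SEM.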"}, "[2]": {"test_system": "Mus musculus", "test": "Toxicity in mouse at 10 to 30 mg/kg, ip by Irwin's test", "type": "organism-based", "set-up": "dose 10-30 mg/kg, route intraperitoneal", "details": "in vivo"}, "[3]": {"test_system": "Hippocampus", "test": "Increase in AMPA-mediated postsynaptic response recorded in rat hippocampus CA1 region assessed as increase in excitatory postsynaptic field potential half width at 50 uM", "type": "functional", "in_short": "(§1)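 Rat hippocampal slices, Schaffer collateral stimulation with EPSfPs recorded in CA1; perfusion medium contains 1.2 mM Mg2+. Compound bath-applied for 10 min at successively increasing concentrations, with washout to recovery. Amplitude, area and half-width averaged over five pulses and normalized to five pre-drug responses (100%). Compared with vehicle by two-way ANOVA plus Dunnett.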"}, "[4]": {"test_system": "Mus musculus", "test": "Toxicity in mouse assessed as hypothermia at 30 mg/kg, po after 1.5 hrs", "details": "in vivo"}, "[5]": {"test_system": "Rattus norvegicus", "test": "Increase in memory in Wistar rat at 0.03 to 1 mg/kg, po treated 60 mins before test session by object recognition test", "type": "functional, organism-based", "in_short": "(§2)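 Male Wistar rats (220-330 g), three sessions: 2 min habituation, acquisition with two identical objects, then 3 min recognition with one object replaced by a novel one. Oral compound or vehicle given 1 h before each session. Discrimination index is novel minus familiar exploration time; n = 9-10 per dose; ANOVA plus Dunnett.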"}, "[6]": {"test_system": "Rattus norvegicus", "test": "Increase in memory in po dosed Wistar rat by object recognition test", "type": "functional, organism-based", "in_short": "as §2"}, "[7]": {"test_system": "Mus musculus", "test": "Toxicity in mouse at 30 mg/kg, ip", "details": "in vivo"}, "[8]": {"test": "Dissociation constant, pKa of the compound", "type": "physicochemical"}, "[9]": {"test_system": "Liver microsomes", "test": "Metabolic stability in rat liver microsomes assessed as metabolite degradation after 30 mins at 37 degC by HPLC", "type": "ADME, Microsome", "details": "0.5 h", "in_short": "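Phenobarbital-induced rat liver microsomes at 1 mg/mL protein with 200 μM substrate (methanol <1%), 37 °C, NADPH-generating system in pH 7.4 phosphate buffer. Incubated 30 min; T0 samples quenched with organic solvent. Metabolites resolved by RP-HPLC with ESI-MS/MS and identified against synthetic standards.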"}, "[10]": {"test_system": "Rattus norvegicus", "test": "Increase in duration of long term potentiation in dentate gyrus of anesthetized Wistar rat hippocampus at 10 mg/kg, ip measured for 3 hrs", "type": "functional, organism-based", "set-up": "dose 10 mg/kg", "in_short": "(§3)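 Male Wistar rats (300-400 g) anaesthetized with chloral hydrate 400 mg/kg ip; body temperature held at 36.6-37 °C. Perforant path stimulated, dentate gyrus recorded. After a 60 min baseline, compound or vehicle given ip; tetanus 60 min later (four 400 Hz bursts). Recorded for 3 h; EPSfP amplitude normalized to baseline; two-way ANOVA plus Dunnett.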"}, "[11]": {"test_system": "Hippocampus", "test": "Increase in AMPA-mediated postsynaptic response recorded in rat hippocampus CA1 region assessed as increase in excitatory postsynaptic field potential area", "type": "functional, tissue-based", "in_short": "as §1"}, "[12]": {"test_system": "Hippocampus", "test": "Increase in AMPA-mediated postsynaptic response recorded in rat hippocampus CA1 region assessed as increase in excitatory postsynaptic field potential amplituted at 50 uM", "type": "functional", "in_short": "as §1"}, "[13]": {"test_system": "Hippocampus", "test": "Increase in AMPA-mediated postsynaptic response recorded in rat hippocampus CA1 region assessed as increase in excitatory postsynaptic field potential area at 50 uM", "type": "functional", "in_short": "as §1"}, "[14]": {"test_system": "Rattus norvegicus", "test": "Increase in long term potentiation-evoked EPSfP amplitude in dentate gyrus of anesthetized Wistar rat hippocampus at 3 mg/kg, ip measured for 3 hrs", "type": "functional, organism-based", "set-up": "dose 3 mg/kg", "in_short": "as §3"}}, "note": "Calls of active or inactive are those of the source. The calls are words filed in the database; no cut-off is given here.", "data": [{"compound": "CCN1CNS(=O)(=O)c2cc([N+](=O)[O-])ccc21", "values": [{"measurement": "EC", "setting": "[1]", "value": 16, "unit": "µM"}]}, {"compound": "O=S1(=O)N=CNc2ccc(Cl)cc21", "values": [{"measurement": "Activity", "setting": "[2]", "value": "Non-toxic"}]}, {"compound": "O=S1(=O)N=CN(CCF)c2ccc(Cl)cc21", "values": [{"measurement": "Activity", "setting": "[2]", "value": "Non-toxic"}]}, {"compound": "O=S1(=O)NCN(CCF)c2ccc(C(F)(F)F)cc21", "values": [{"measurement": "EC", "setting": "[1]", "value": ">300", "unit": "µM"}]}, {"compound": "CCN1CNS(=O)(=O)c2cc(I)ccc21", "values": [{"measurement": "EC", "setting": "[1]", "value": 95, "unit": "µM"}]}, {"compound": "O=S1(=O)N[C@H]2CCCN2c2ccccc21", "values": [{"measurement": "EC", "setting": "[1]", "value": 25, "unit": "µM"}]}, {"compound": "COc1ccc2c(c1)S(=O)(=O)NCN2CCF", "values": [{"measurement": "EC", "setting": "[1]", "value": 71, "unit": "µM"}]}, {"compound": "CCN1CNS(=O)(=O)c2cc(C(F)(F)F)ccc21", "values": [{"measurement": "EC", "setting": "[1]", "value": ">300", "unit": "µM"}]}, {"compound": "O=S1(=O)NCN(CCF)c2ccc(Cl)cc21", "values": [{"measurement": "EC", "setting": "[1]", "value": 6.7, "unit": "µM"}, {"measurement": "Activity", "setting": "[3]", "value": 47, "unit": "%"}, {"measurement": "Activity", "setting": "[4]", "value": "Toxic"}, {"measurement": "Activity", "setting": "[5]", "value": "Active"}, {"measurement": "Activity", "setting": "[6]", "value": "Active"}, {"measurement": "Activity", "setting": "[7]", "value": "Non-toxic"}, {"measurement": "pKa", "setting": "[8]", "value": 9.35}, {"measurement": "Stability", "setting": "[9]", "value": "Unstable"}, {"measurement": "Activity", "setting": "[10]", "value": "Active"}, {"measurement": "Activity", "setting": "[11]", "value": "Dose-dependent effect"}, {"measurement": "Activity", "setting": "[12]", "value": 23, "unit": "%"}, {"measurement": "Activity", "setting": "[13]", "value": 66, "unit": "%"}, {"measurement": "Activity", "setting": "[14]", "value": "Active"}]}, {"compound": "Cc1ccc2c(c1)S(=O)(=O)NCN2CCF", "values": [{"measurement": "EC", "setting": "[1]", "value": 47.5, "unit": "µM"}]}, {"compound": "CCN1CNS(=O)(=O)c2cc(Br)ccc21", "values": [{"measurement": "EC", "setting": "[1]", "value": 29, "unit": "µM"}]}, {"compound": "CCN1CNS(=O)(=O)c2cc(Cl)cnc21", "values": [{"measurement": "EC", "setting": "[1]", "value": 28.3, "unit": "µM"}]}, {"compound": "O=[N+]([O-])c1ccc2c(c1)S(=O)(=O)NCN2CC(F)(F)F", "values": [{"measurement": "EC", "setting": "[1]", "value": 55, "unit": "µM"}]}, {"compound": "O=S1(=O)NCN(CCO)c2ccc(Cl)cc21", "values": [{"measurement": "EC", "setting": "[1]", "value": 54, "unit": "µM"}]}, {"compound": "CCN1CNS(=O)(=O)c2cc(Cl)ccc21", "values": [{"measurement": "pKa", "setting": "[8]", "value": 9.33}, {"measurement": "Stability", "setting": "[9]", "value": "Unstable"}]}, {"compound": "O=S1(=O)NCN(CC(F)F)c2ccc(Cl)cc21", "values": [{"measurement": "EC", "setting": "[1]", "value": 13.5, "unit": "µM"}]}, {"compound": "O=[N+]([O-])c1ccc2c(c1)S(=O)(=O)NCN2CCF", "values": [{"measurement": "EC", "setting": "[1]", "value": 27, "unit": "µM"}, {"measurement": "pKa", "setting": "[8]", "value": 8.45}]}, {"compound": "O=S1(=O)NCN(CCF)c2ccc(I)cc21", "values": [{"measurement": "EC", "setting": "[1]", "value": 120, "unit": "µM"}]}, {"compound": "O=S1(=O)NCN(CCF)c2ccc(F)cc21", "values": [{"measurement": "EC", "setting": "[1]", "value": 3.6, "unit": "µM"}]}, {"compound": "CCN1CNS(=O)(=O)c2cc(C)ccc21", "values": [{"measurement": "EC", "setting": "[1]", "value": 25, "unit": "µM"}]}, {"compound": "NS(=O)(=O)c1cc2c(cc1Cl)NC(C1CC3C=CC1C3)NS2(=O)=O", "note": "(stereo unspecified) [CYCLOTHIAZIDE]", "values": [{"measurement": "EC", "setting": "[1]", "value": 1.7, "unit": "µM"}]}, {"compound": "CCN1CNS(=O)(=O)c2cc(OC)ccc21", "values": [{"measurement": "EC", "setting": "[1]", "value": 68, "unit": "µM"}]}, {"compound": "O=S1(=O)NCN(CCF)c2ccc(Br)cc21", "values": [{"measurement": "EC", "setting": "[1]", "value": 17, "unit": "µM"}]}, {"compound": "O=S1(=O)NCN(CC(F)(F)F)c2ccc(Cl)cc21", "values": [{"measurement": "EC", "setting": "[1]", "value": 19, "unit": "µM"}, {"measurement": "Activity", "setting": "[6]", "value": "inactive"}, {"measurement": "Activity", "setting": "[7]", "value": "Non-toxic"}, {"measurement": "pKa", "setting": "[8]", "value": 9.01}]}]}
